Experimental data taken from ChEMBL document CHEMBL5321284, “Discovery of a First-in-Class Degrader for the Lipid Kinase PIKfyve” (J Med Chem, 2023).
Activity calls are given as the source filed them. The rule behind the calls is not given here.

How the values were obtained:
[1] = molecular target: T1, von Hippel-Lindau disease tumor suppressor/1-phosphatidylinositol 3-phosphate 5-kinase (Homo sapiens) (UniProt Q9Y2I7+P40337); test: PROTAC activity at VHL/PIKfyve in human 22RV1 cells assessed as downregulation of PIKfyve expression at 10 to 3000 nM measured after 24 hrs by immunoblot analysis; type: cell-based; settings: dose 10-3000 nM
T1 sequence (P40337 whole entry partner): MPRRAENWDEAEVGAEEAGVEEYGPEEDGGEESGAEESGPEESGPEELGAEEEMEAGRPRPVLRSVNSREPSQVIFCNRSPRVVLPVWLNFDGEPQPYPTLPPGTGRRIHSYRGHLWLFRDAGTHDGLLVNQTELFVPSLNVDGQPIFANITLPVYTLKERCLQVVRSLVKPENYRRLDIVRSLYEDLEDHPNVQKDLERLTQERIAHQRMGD
T1 sequence (Q9Y2I7 2-2098 limits assumed): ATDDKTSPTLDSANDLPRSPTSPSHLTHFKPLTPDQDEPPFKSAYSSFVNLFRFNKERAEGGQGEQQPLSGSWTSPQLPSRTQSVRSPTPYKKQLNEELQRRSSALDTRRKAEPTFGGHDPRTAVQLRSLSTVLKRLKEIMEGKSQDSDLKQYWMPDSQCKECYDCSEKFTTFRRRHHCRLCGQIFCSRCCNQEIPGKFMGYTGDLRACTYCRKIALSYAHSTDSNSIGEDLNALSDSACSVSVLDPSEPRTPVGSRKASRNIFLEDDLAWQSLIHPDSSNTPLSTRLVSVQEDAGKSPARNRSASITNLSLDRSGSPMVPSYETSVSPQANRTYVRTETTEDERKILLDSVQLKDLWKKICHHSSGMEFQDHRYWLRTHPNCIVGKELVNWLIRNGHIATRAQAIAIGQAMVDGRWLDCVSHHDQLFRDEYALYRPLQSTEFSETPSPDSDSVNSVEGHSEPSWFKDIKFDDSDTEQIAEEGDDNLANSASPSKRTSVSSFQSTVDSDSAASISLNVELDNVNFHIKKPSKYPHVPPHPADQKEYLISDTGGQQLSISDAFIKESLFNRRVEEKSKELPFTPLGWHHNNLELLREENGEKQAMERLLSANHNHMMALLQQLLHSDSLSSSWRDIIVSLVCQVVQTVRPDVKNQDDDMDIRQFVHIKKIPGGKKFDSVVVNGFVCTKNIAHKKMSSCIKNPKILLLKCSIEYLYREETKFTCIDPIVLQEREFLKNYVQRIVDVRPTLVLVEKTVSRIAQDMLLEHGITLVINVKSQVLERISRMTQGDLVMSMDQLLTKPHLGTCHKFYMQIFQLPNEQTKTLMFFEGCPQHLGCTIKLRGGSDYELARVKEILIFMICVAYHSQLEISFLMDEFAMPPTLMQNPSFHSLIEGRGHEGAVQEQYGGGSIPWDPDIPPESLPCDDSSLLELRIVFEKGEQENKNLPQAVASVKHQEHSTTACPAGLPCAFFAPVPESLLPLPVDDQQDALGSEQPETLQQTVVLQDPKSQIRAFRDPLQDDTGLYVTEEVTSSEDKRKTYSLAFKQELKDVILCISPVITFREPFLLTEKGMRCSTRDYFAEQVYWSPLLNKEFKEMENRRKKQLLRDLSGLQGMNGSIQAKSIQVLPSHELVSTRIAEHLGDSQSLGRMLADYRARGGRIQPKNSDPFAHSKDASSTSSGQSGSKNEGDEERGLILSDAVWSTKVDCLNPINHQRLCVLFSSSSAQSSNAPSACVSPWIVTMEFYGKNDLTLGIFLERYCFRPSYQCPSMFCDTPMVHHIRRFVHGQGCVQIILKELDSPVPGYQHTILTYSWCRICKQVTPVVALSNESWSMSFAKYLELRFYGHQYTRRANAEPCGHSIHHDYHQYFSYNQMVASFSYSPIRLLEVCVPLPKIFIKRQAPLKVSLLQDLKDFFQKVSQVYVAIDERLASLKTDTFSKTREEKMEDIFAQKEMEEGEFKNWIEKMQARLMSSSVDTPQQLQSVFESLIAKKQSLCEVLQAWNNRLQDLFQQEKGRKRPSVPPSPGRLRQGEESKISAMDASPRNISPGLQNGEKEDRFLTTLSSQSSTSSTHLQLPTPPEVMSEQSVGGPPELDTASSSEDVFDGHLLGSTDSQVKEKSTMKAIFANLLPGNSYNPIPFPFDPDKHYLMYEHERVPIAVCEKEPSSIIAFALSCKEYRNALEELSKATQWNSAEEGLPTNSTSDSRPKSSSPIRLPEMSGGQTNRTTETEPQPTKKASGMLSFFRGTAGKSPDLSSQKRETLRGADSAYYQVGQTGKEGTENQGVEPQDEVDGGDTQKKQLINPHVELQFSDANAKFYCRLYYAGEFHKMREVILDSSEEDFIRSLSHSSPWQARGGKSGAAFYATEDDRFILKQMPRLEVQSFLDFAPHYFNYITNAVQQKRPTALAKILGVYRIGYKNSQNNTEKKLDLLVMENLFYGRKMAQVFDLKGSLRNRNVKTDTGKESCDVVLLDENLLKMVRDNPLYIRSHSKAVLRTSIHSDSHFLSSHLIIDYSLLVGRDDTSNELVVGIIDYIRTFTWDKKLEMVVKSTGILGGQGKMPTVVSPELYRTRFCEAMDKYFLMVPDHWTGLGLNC
Summary of the method: (§1)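 22RV1, LNCaP or PC3 cells given increasing concentrations for 24 h; RIPA lysates immunoblotted for PIKfyve with GAPDH loading control, ECL detection.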

[2] = molecular target: T1, von Hippel-Lindau disease tumor suppressor/1-phosphatidylinositol 3-phosphate 5-kinase (Homo sapiens); test: PROTAC activity at VHL/PIKfyve in human LNCaP cells assessed as downregulation of PIKfyve expression at 10 to 3000 nM measured after 24 hrs by immunoblot analysis; type: cell-based; settings: dose 10-3000 nM; summary of the method: as §1
[3] = molecular target: T1, von Hippel-Lindau disease tumor suppressor/1-phosphatidylinositol 3-phosphate 5-kinase (Homo sapiens); test: PROTAC activity at VHL/PIKfyve in human PC-3 cells assessed as downregulation of PIKfyve expression at 10 to 3000 nM measured after 24 hrs by immunoblot analysis; type: cell-based; settings: dose 10-3000 nM; summary of the method: as §1
[4] = molecular target: T1, von Hippel-Lindau disease tumor suppressor/1-phosphatidylinositol 3-phosphate 5-kinase (Homo sapiens); test: PROTAC activity at VHL/PIKfyve in human VCaP cells assessed as downregulation of PIKfyve expression at 300 nM measured after 4 hrs by TMT-labeled mass spectrometry; type: cell-based
Summary of the method: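 VCaP cells plated 3×10^6 per well overnight, then DMSO or 300 nM for 4 h; TMT-labeled quantitative global proteomics, mass-spec quantification of PIKfyve and lipid kinases.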

[5] = molecular target: T1, von Hippel-Lindau disease tumor suppressor/1-phosphatidylinositol 3-phosphate 5-kinase (Homo sapiens); test: PROTAC activity at VHL/PIKfyve in human VCaP cells assessed as induction of PIKfyve degradation by measuring half life at 100 nM by immunoblot analysis; type: cell-based
[6] = molecular target: T1, von Hippel-Lindau disease tumor suppressor/1-phosphatidylinositol 3-phosphate 5-kinase (Homo sapiens); test: PROTAC activity at VHL/PIKfyve in human VCaP cells assessed as maximal induction of PIKfyve degradation incubated for 24 hrs by immunoblot analysis relative to control; type: cell-based
Summary of the method: (§2)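 VCaP cells treated with increasing concentrations for 24 h; PIKfyve and GAPDH immunoblotted; percent remaining PIKfyve plotted to determine DC50 and Dmax.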

[7] = molecular target: T1, von Hippel-Lindau disease tumor suppressor/1-phosphatidylinositol 3-phosphate 5-kinase (Homo sapiens); test: PROTAC activity at VHL/PIKfyve in human VCaP cells assessed as induction of PIKfyve degradation at 1 uM incubated for 24 hrs by immunoblot analysis; type: cell-based
Summary of the method: (§3)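 VCaP cells treated 24 h at 0.1 or 1.0 µM; percent PIKfyve degradation determined by immunoblotting.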

[8] = molecular target: T1, von Hippel-Lindau disease tumor suppressor/1-phosphatidylinositol 3-phosphate 5-kinase (Homo sapiens); test: PROTAC activity at VHL/PIKfyve in human VCaP cells assessed as induction of PIKfyve degradation at 0.1 uM incubated for 24 hrs by immunoblot analysis; type: cell-based; summary of the method: as §3
[9] = molecular target: T1, von Hippel-Lindau disease tumor suppressor/1-phosphatidylinositol 3-phosphate 5-kinase (Homo sapiens); test: PROTAC activity at VHL/PIKfyve in human VCaP cells assessed as induction of PIKfyve degradation at 0.1 to 1 uM incubated for 24 hrs by immunoblot analysis; type: cell-based; settings: dose 0.1-1 µM
Summary of the method: (§4)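 VCaP cells treated 24 h at 0.1 and 1 µM, with or without pretreatment by 1 µM bortezomib; PIKfyve and GAPDH immunoblotted.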

[10] = molecular target: T1, von Hippel-Lindau disease tumor suppressor/1-phosphatidylinositol 3-phosphate 5-kinase (Homo sapiens); test: PROTAC activity at VHL/PIKfyve in human VCaP cells assessed as induction of PIKfyve degradation incubated for 24 hrs by immunoblot analysis; type: cell-based; summary of the method: as §2
[11] = molecular target: T1, von Hippel-Lindau disease tumor suppressor/1-phosphatidylinositol 3-phosphate 5-kinase (Homo sapiens); test: PROTAC activity at VHL/PIKfyve in human VCaP cells assessed as induction of PIKfyve degradation at 0.1 to 1 uM incubated for 24 hrs in presence of proteasome inhibitor, bortezomib by immunoblot analysis; type: cell-based; settings: dose 0.1-1 µM; summary of the method: as §4
[12] = molecular target: T1, von Hippel-Lindau disease tumor suppressor/1-phosphatidylinositol 3-phosphate 5-kinase (Homo sapiens); test: PROTAC activity at VHL/PIKfyve in human VCaP cells assessed as induction of PIKfyve degradation at 0.1 to 0.3 uM incubated for 24 hrs in presence of PIKfyve inhibitor, apilimod by immunoblot analysis; type: cell-based; settings: dose 0.1-0.3 µM
Summary of the method: (§5)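 VCaP cells given increasing concentrations of degrader with or without warhead 1 or VHL ligand VL285 for 24 h; immunoblot of PIKfyve and GAPDH.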

[13] = molecular target: T1, von Hippel-Lindau disease tumor suppressor/1-phosphatidylinositol 3-phosphate 5-kinase (Homo sapiens); test: PROTAC activity at VHL/PIKfyve in human VCaP cells assessed as induction of PIKfyve degradation at 0.1 to 0.3 uM incubated for 24 hrs in presence of VHL ligand, VL285 by immunoblot analysis; type: cell-based; settings: dose 0.1-0.3 µM; summary of the method: as §5
[14] = tested on: DU-145; test: Induction of massive cytoplasmic vacuolization in human RFP-labeled DU-145 cells incubated for 24 hrs; type: functional, cell-based; settings: dose 100-3000 nM
Summary of the method: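 RFP-labeled DU145 cells treated 24 h (300 nM shown); vacuole area per cell quantified from images.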

[15] = tested on: PC-3; test: Inhibition of autophagy in human PC-3 cells assessed as increase in LC3A/B expression incubated for 24 hrs by immunoblot analysis; type: functional, cell-based; settings: dose 10-3000 nM
Summary of the method: (§6)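 22RV1, LNCaP or PC3 cells (5% CO2, 37 °C) exposed to increasing concentrations for 24 h; RIPA lysates with protease/phosphatase inhibitors, 4–12% Bis-Tris SDS-PAGE, PVDF, milk block, immunoblotted for PIKfyve and autophagy markers LC3A/B and p62, ECL detection.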

[16] = tested on: LNCaP; test: Inhibition of autophagy in human LNCaP cells assessed as increase in LC3A/B expression incubated for 24 hrs by immunoblot analysis; type: functional, cell-based; settings: dose 10-3000 nM; summary of the method: as §6
[17] = tested on: CWR22R; test: Inhibition of autophagy in human 22Rv1 cells assessed as increase in LC3A/B expression incubated for 24 hrs by immunoblot analysis; type: functional, cell-based; settings: dose 10-3000 nM; summary of the method: as §6
[18] = tested on: PC-3; test: Inhibition of autophagy in human PC-3 cells assessed as increase in p62 expression incubated for 24 hrs by immunoblot analysis; type: functional, cell-based; settings: dose 10-3000 nM; summary of the method: as §6
[19] = tested on: LNCaP; test: Inhibition of autophagy in human LNCaP cells assessed as increase in p62 expression incubated for 24 hrs by immunoblot analysis; type: functional, cell-based; settings: dose 10-3000 nM; summary of the method: as §6
[20] = tested on: CWR22R; test: Inhibition of autophagy in human 22Rv1 cells assessed as increase in p62 expression incubated for 24 hrs by immunoblot analysis; type: functional, cell-based; settings: dose 10-3000 nM; summary of the method: as §6
[21] = tested on: VCaP; test: Antiproliferative activity against human VCaP cells assessed as inhibition of cell proliferation incubated for 24 hrs followed by culturing in compound-free medium for 2 weeks by crystal violet staining based analysis; type: functional
Summary of the method: (§7)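 VCaP cells exposed either 24 h then washed and chased 2 weeks in compound-free medium, or continuously for 2 weeks; long-term viability visualized by crystal violet staining; IC50 calculated for each condition.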

[22] = tested on: VCaP; test: Antiproliferative activity against human VCaP cells assessed as inhibition of cell proliferation incubated for 2 weeks by crystal violet staining based analysis; type: functional; settings: 336 h; summary of the method: as §7
[23] = tested on: VCaP; test: Antiproliferative activity against human VCaP cells assessed as inhibition of cell proliferation incubated for 4 hrs followed by culturing in compound-free medium for 2 weeks by crystal violet staining based analysis; type: functional
Summary of the method: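 VCaP cells treated 4 h, compound removed, then cultured 2 weeks in drug-free medium; long-term viability by crystal violet staining.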

[24] = molecular target: T1, von Hippel-Lindau disease tumor suppressor/1-phosphatidylinositol 3-phosphate 5-kinase (Homo sapiens); test: PROTAC activity at VHL/PIKfyve in human VCaP cells assessed as induction of PIKfyve degradation at 300 nM incubated for 4 hrs followed by culturing in compound-free medium for 72 hrs by immunoblot analysis; type: cell-based
Summary of the method: (§8)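 VCaP cells treated 4 h, compounds removed, cultured 72 h in compound-free medium; whole cell lysates immunoblotted for PIKfyve, LC3A/B and GAPDH (RIPA lysis, 4–12% Bis-Tris gels, PVDF, ECL).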

[25] = tested on: VCaP; test: Inhibition of autophagy in human VCaP cells assessed as increase in LC3A/B expression at 300 nM incubated for 4 hrs followed by culturing in compound-free medium for 72 hrs by immunoblot analysis; type: functional, cell-based; summary of the method: as §8
[26] = tested on: DU-145; test: Induction of massive cytoplasmic vacuolization in human RFP-labeled DU-145 cells at 300 nM incubated for 4 hrs; type: functional, cell-based
[27] = tested on: Mus musculus; test: In vivo induction of PIKfyve degradation in tumor of LTL-331R-xenografted CB17 mouse assessed as downregulation of PIKfyve expression at 4 to 10 mg/kg, ip for 4 days by western blot analysis; type: functional, organism-based; settings: dose 4-10 mg/kg, time 4.0 day
Summary of the method: (§9)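 LTL-331R prostate cancer PDX; IP once daily for 3 days at 4 or 10 mg/kg in 5% DMSO/95% of 40% hydroxypropyl-β-cyclodextrin (freshly dissolved); tumors collected 24 h after last dose on day 4; whole tumor lysate immunoblotted for PIKfyve, LC3A/B, GAPDH, or TUNEL in situ cell death staining.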

[28] = tested on: LTL-331R; test: Antitumor activity against human LTL-331R xenografted in CB17 mouse assessed as induction of tumor cell death at 4 to 10 mg/kg, ip for 4 days by TUNEL assay; type: functional, organism-based; settings: dose 4-10 mg/kg, time 4.0 day; summary of the method: as §9
[29] = tested on: LTL-331R; test: Antitumor activity against human LTL-331R xenografted in CB17 mouse assessed as inhibition of tumor cell proliferation at 15 mg/kg, ip at 5 days on and 2 days off regimen for 17 days by digital caliper analysis; type: functional, organism-based; settings: time 17.0 day
Summary of the method: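 LTL-331R PDX; once-daily IP dosing, 5 days on/2 days off for 17 days, vehicle 5% DMSO/95% of 40% hydroxypropyl-β-cyclodextrin; tumors measured at least twice weekly by caliper, volume (π/6)(L×W²); vehicle vs treated compared by two-tailed unpaired t test.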

Activity [1]: Active | Activity [2]: Active | Activity [3]: Active | Activity [4]: Active | T1/2 [5]: 1.5 h | Activity [6]: 97.9% | Activity [7]: 91% | Activity [8]: 97% | Activity [9]: Active | Activity [10]: Dose-Dependent Effect | Activity [11]: inactive | Activity [12]: inactive | Activity [13]: inactive | IC50 [21]: 522 nM | IC50 [22]: 55.9 nM | IC50 [23]: 1200 nM | Activity [24]: Active
SMILES: Cc1cccc(/C=N/Nc2cc(N3CCOCC3)nc(OCCc3ccc(NC(=O)CCCCC(=O)N[C@H](C(=O)N4C[C@H](O)C[C@H]4C(=O)NCc4ccc(-c5scnc5C)cc4)C(C)(C)C)cc3)n2)c1
Activity [14]: Dose-Dependent Effect | inhibition [15]: Dose-Dependent Effect | inhibition [16]: Dose-Dependent Effect | inhibition [17]: Dose-Dependent Effect | inhibition [18]: Dose-Dependent Effect | inhibition [19]: Dose-Dependent Effect | inhibition [20]: Dose-Dependent Effect | inhibition [25]: Active | Activity [26]: Active | Activity [27]: Active | Activity [28]: Active | Activity [29]: Active
